Experimental data as given in ChEMBL document CHEMBL4138242, “Synthesis and antibacterial evaluation of novel cationic chalcone derivatives possessing broad spectrum antibacterial activity” (Eur J Med Chem, 2018).
Activity calls are given as the source filed them. The rule behind the calls is not given here.

Columns and labels:
Staphylococcus aureus [1] = experiment: Antibacterial activity against methicillin-resistant Staphylococcus aureus clinical isolate 20131012632sau after 16 to 20 hrs by broth microdilution method; assay type: functional
Procedure, shortened: (§1)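 CLSI broth microdilution in Mueller-Hinton broth. A 4-6 h culture was diluted to about 10⁶ CFU/mL and mixed 1:1 with compound dilutions prepared at 256 to 0.5 µg/mL from aqueous stocks. Plates were incubated at 37 °C for 16-20 h and read visually for MIC. Each concentration was run in duplicate, and the experiment was repeated at least twice. Vancomycin and meropenem were comparators.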

Escherichia coli [2] = experiment: Induction of inner membrane permeabilization in Escherichia coli ATCC 25922 at 10 to 20 ug/ml measured every 2 mins for 12 mins by propidium iodide staining-based fluorescence assay; assay type: functional, organism-based
Procedure, shortened: (§2)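 Mid-log cells (~10⁸ CFU/mL) were suspended in PBS (S. aureus) or HEPES/glucose/KCl (E. coli). They were preincubated with propidium iodide for 30 min (S. aureus) or 40 min (E. coli), and baseline fluorescence was read for 8 min. Compound was added to 20 µg/mL final, and fluorescence (ex 535/em 617 nm) was read every 2 min for 12 min.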

Staphylococcus aureus [3] = experiment: Antibacterial activity against methicillin-resistant Staphylococcus aureus clinical isolate 1-may after 16 to 20 hrs by broth microdilution method; assay type: functional; procedure, shortened: as §1
Escherichia coli [4] = experiment: Disruption of 72 hrs cultured Escherichia coli ATCC 25922 biofilm assessed as decrease in cell viability in biofilm after 24 hrs by crystal violet staining-based assay; assay type: functional, organism-based
Staphylococcus aureus [5] = experiment: Induction of cytoplasmic membrane depolarization in Staphylococcus aureus ATCC 29213 at 10 to 20 ug/ml measured every 2 mins for 12 mins by DiSC35 dye-based fluorescence assay; assay type: functional, organism-based
Procedure, shortened: (§3)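 Mid-log cells (~10⁸ CFU/mL) were suspended in PBS (S. aureus) or HEPES/glucose/KCl with EDTA (E. coli). They were preloaded with DiSC3(5) for 30 min (S. aureus) or 40 min (E. coli), and baseline fluorescence was read for 8 min. Compound was added to 20 µg/mL final, and fluorescence (ex 622/em 670 nm) was read every 2 min for 12 min. Water served as control.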

Staphylococcus aureus [6] = experiment: Ratio of MBC99.9 for methicillin-resistant Staphylococcus aureus in presence of 50% sheep serum to MBC99.9 for methicillin-resistant Staphylococcus aureus ATCC 29213 in presence of 50% sheep plasma; assay type: functional
Procedure, shortened: (§4)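 MRSA at 10⁵ CFU/mL in 50% MHB plus 50% sheep serum, plasma or defibrinated blood; serum and plasma were obtained by centrifugation at 3,500 rpm for 10 min. Aqueous dilutions prepared at 512-4 µg/mL were added 1:3 to the suspension and incubated for 20-24 h at 37 °C. Well contents (20 µL) were plated on MHA for 20-24 h, and MBC was the concentration giving no colonies.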

HeLa [7] = experiment: Cytotoxicity against human HeLa cells at 2 to 4 times MIC after 24 hrs by calcein AM/propidium iodide staining-based fluorescence microscopic method; assay type: cell-based
Procedure, shortened: (§5)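 HeLa cells in DMEM with 10% FBS (37 °C, 5% CO₂), seeded in 12-well plates and left to adhere overnight. Treated 24 h with compound at 2× and 4× MIC; untreated and 0.1% Triton X-100 controls. Cells washed with PBS and imaged for morphology. For live/dead imaging, stained with 2 µM calcein AM and 4.5 µM PI for 15 min at 37 °C.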

[8] = Hemolytic activity in sheep RBC after 1 hr; assay type: ADME, cell-based, Ovis aries, Erythrocyte; details: sheep red blood cells (erythrocytes)
Procedure, shortened: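 Sheep red blood cells (150 µL suspension) mixed with 50 µL of compound dilutions (5120-10 µg/mL), 1 h at 37 °C, then centrifuged. Supernatant read at 540 nm. Percent hemolysis calculated relative to RBC-only control (0%) and 0.1% Triton X-100 (100%).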

Enterococcus faecalis = experiment: Antibacterial activity against Enterococcus faecalis ATCC 29212 after 16 to 20 hrs by broth microdilution method; assay type: functional
Procedure, shortened: (§6)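 Broth microdilution per CLSI. Bacteria grown 4-6 h (about 10⁸ CFU/mL), then diluted to about 10⁶ CFU/mL. Medium: Mueller-Hinton broth, except Luria-Bertani broth for E. coli. Compounds in sterile water, twofold series 256-0.5 µg/mL, mixed 1:1 with inoculum, 37 °C for 16-20 h. MIC is the lowest concentration without visible growth. Duplicate wells; experiment repeated at least twice.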

Staphylococcus aureus [9] = experiment: Bactericidal activity against methicillin-resistant Staphylococcus aureus in presence of 50% sheep serum after 20 to 24 hrs; assay type: functional; details: read-out: MBC99.9; procedure, shortened: as §4
Staphylococcus aureus [10] = experiment: Antibacterial activity against methicillin-resistant Staphylococcus aureus clinical isolate 1208143 after 16 to 20 hrs by broth microdilution method; assay type: functional; procedure, shortened: as §1
Escherichia coli [11] = experiment: Antibacterial activity against Escherichia coli ATCC 25922 after 16 to 20 hrs by broth microdilution method; assay type: functional; procedure, shortened: as §6
Escherichia coli [12] = experiment: Induction of cytoplasmic membrane depolarization in Escherichia coli ATCC 25922 at 10 to 20 ug/ml measured every 2 mins for 12 mins by DiSC35 dye-based fluorescence assay; assay type: functional, organism-based; procedure, shortened: as §3
Salmonella enterica = experiment: Antibacterial activity against Salmonella enterica ATCC 13076 after 16 to 20 hrs by broth microdilution method; assay type: functional; procedure, shortened: as §6
Staphylococcus aureus [13] = experiment: Antibacterial activity against methicillin-resistant Staphylococcus aureus clinical isolate 20130911034sau after 16 to 20 hrs by broth microdilution method; assay type: functional; procedure, shortened: as §1
Staphylococcus aureus [14] = experiment: Bactericidal activity against methicillin-resistant Staphylococcus aureus in presence of 50% sheep blood after 20 to 24 hrs; assay type: functional; details: read-out: MBC99.9; procedure, shortened: as §4
Staphylococcus aureus [15] = experiment: Induction of inner membrane permeabilization in Staphylococcus aureus ATCC 29213 at 10 to 20 ug/ml measured every 2 mins for 12 mins by propidium iodide staining-based fluorescence assay; assay type: functional, organism-based; procedure, shortened: as §2
Staphylococcus aureus [16] = experiment: Antibacterial activity against methicillin-resistant Staphylococcus aureus clinical isolate 0906202 after 16 to 20 hrs by broth microdilution method; assay type: functional; procedure, shortened: as §1
Staphylococcus aureus [17] = experiment: Antibacterial activity against Staphylococcus aureus ATCC 29213 after 16 to 20 hrs by broth microdilution method; assay type: functional; procedure, shortened: as §6
Staphylococcus aureus [18] = experiment: Antibacterial activity against methicillin-resistant Staphylococcus aureus clinical isolate 1207007 after 16 to 20 hrs by broth microdilution method; assay type: functional; procedure, shortened: as §1
Staphylococcus aureus [19] = experiment: Bactericidal activity against Staphylococcus aureus ATCC 29213 at 6 times MIC after 3 hrs by time-kill assay (reference value: 10^6.1 CFU/ml); assay type: functional
Procedure, shortened: (§7)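 Overnight cultures diluted 1:10,000 in MHB and grown at 37 °C, 225 rpm, for 2 h (early exponential) or 5 h (late exponential). Cells exposed to compound at 6× or 8× MIC in tubes at 37 °C, 225 rpm. At intervals, aliquots were spun, resuspended in PBS, tenfold diluted, plated on MHA overnight at 37 °C and counted as CFU/mL. Biological replicates.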

HeLa [20] = experiment: Cytotoxicity against human HeLa cells assessed as effect on cell morphology at 2 to 4 times MIC after 24 hrs by electron scanning microscopic method; assay type: cell-based; procedure, shortened: as §5
Staphylococcus aureus [21] = experiment: Antibacterial activity against methicillin-resistant Staphylococcus aureus clinical isolate 1104060 after 16 to 20 hrs by broth microdilution method; assay type: functional; procedure, shortened: as §1
Staphylococcus aureus [22] = experiment: Antibacterial activity against methicillin-resistant Staphylococcus aureus clinical isolate 0831010 after 16 to 20 hrs by broth microdilution method; assay type: functional; procedure, shortened: as §1
Staphylococcus aureus [23] = experiment: Antibacterial activity against methicillin-resistant Staphylococcus aureus clinical isolate 1105183 cono7 after 16 to 20 hrs by broth microdilution method; assay type: functional; procedure, shortened: as §1
Escherichia coli [24] = experiment: Bactericidal activity against Escherichia coli ATCC 25922 at 6 to 8 times MIC after 6 hrs by time-kill assay; assay type: functional, organism-based; procedure, shortened: as §7

## CCCCCCCC[N+](C)(C)CC(=O)Nc1ccc(C(=O)/C=C/c2ccccc2)cc1.[Cl-]
Staphylococcus aureus [1]
  MIC: 4 µg/mL
Escherichia coli [2]
  Activity: Active
Staphylococcus aureus [3]
  MIC: 1 µg/mL
Escherichia coli [4]
  Activity: Active
Staphylococcus aureus [5]
  Activity: Active
Staphylococcus aureus [6]
  Ratio: 2
HeLa [7]
  Activity: Toxic
[8]
  HC50 at 1 h: 228 µg/mL
Enterococcus faecalis
  MIC: 1 µg/mL
Staphylococcus aureus [9]
  MBC: 32 µg/mL
Staphylococcus aureus [10]
  MIC: 2 µg/mL
Escherichia coli [11]
  MIC: 2 µg/mL
Escherichia coli [12]
  Activity: Active
Salmonella enterica
  MIC: 4 µg/mL
Staphylococcus aureus [13]
  MIC: 0.5 µg/mL
Staphylococcus aureus [14]
  MBC: 128 µg/mL
Staphylococcus aureus [15]
  Activity: Active
Staphylococcus aureus [16]
  MIC: 4 µg/mL
Staphylococcus aureus [17]
  MIC: 1 µg/mL
Staphylococcus aureus [18]
  MIC: 0.5 µg/mL
Staphylococcus aureus [19]
  Activity: 1 CFU/ml
HeLa [20]
  Activity: Non-Toxic
Staphylococcus aureus [21]
  MIC: 8 µg/mL
Staphylococcus aureus [22]
  MIC: 1 µg/mL
Staphylococcus aureus [23]
  MIC: 1 µg/mL
Escherichia coli [24]
  Activity: Active
